Legend:
Assay type in all cases: functional
OVCAR-5 = experiment: Growth inhibition of human OVCAR5 cells after 48 hrs by sulforhodamine B assay; conditions: OVCAR-5, 48 h; for CC50: read-out: LC50 (the source's name)
Outline: (§1)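 NCI 60-cell-line panel. Cells were grown in medium with 5% fetal calf serum and 2 mM L-glutamine, then preincubated 24 h in plates. Compounds were added from DMSO at five 10-fold concentrations from 100 to 0.01 µM and left on cells continuously for 48 h. Cell growth was read by sulforhodamine B protein stain. GI50 is the concentration that halves net protein increase relative to control cells.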

NCI-H522 = experiment: Growth inhibition of human NCI-H522 cells after 48 hrs by sulforhodamine B assay; conditions: NCI-H522, 48 h; outline: as §1
SR [1] = experiment: Growth inhibition of human SR cells after 48 hrs by sulforhodamine B assay; outline: as §1
ACHN = experiment: Growth inhibition of human ACHN cells assessed as cell growth at 10 uM after 48 hrs by sulforhodamine B assay; conditions: read-out: Activity
COLO 205 = experiment: Growth inhibition of human COLO205 cells assessed as cell growth at 10 uM after 48 hrs by sulforhodamine B assay; conditions: COLO 205, 48 h, read-out: Activity
UACC-62 = experiment: Growth inhibition of human UACC62 cells assessed as cell growth at 10 uM after 48 hrs by sulforhodamine B assay; conditions: UACC-62, 48 h, read-out: Activity
Outline: (§2)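 Single-dose NCI screen. Tumor lines were cultured in medium with 5% fetal calf serum and 2 mM L-glutamine, preincubated 24 h, then given compound in DMSO. After 48 h continuous exposure, cell growth was estimated by sulforhodamine B protein assay.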

NCI-H460 = experiment: Growth inhibition of human NCI-H460 cells after 48 hrs by sulforhodamine B assay; conditions: NCI-H460, 48 h; for CC50: read-out: LC50 (the source's name); outline: as §1
SR [2] = experiment: Growth inhibition of human SR cells assessed as cell growth at 10 uM after 48 hrs by sulforhodamine B assay; conditions: read-out: Activity; outline: as §2
SF-539 = experiment: Growth inhibition of human SF539 cells assessed as cell growth at 10 uM after 48 hrs by sulforhodamine B assay; conditions: SF-539, 48 h, read-out: Activity
UACC-257 = experiment: Growth inhibition of human UACC257 cells after 48 hrs by sulforhodamine B assay; conditions: UACC-257, 48 h
Outline: (§3)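 NCI 60-line panel. Cells were grown in medium with 5% fetal calf serum and 2 mM L-glutamine and preincubated 24 h in plates. Compound in DMSO was added at 10^-4 to 10^-8 M (five 10-fold levels), with continuous exposure for 48 h. Growth was read by SRB protein staining. GI50 is the concentration giving 50% reduction in net protein increase versus control cells.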

BT-549 [3] = experiment: Growth inhibition of human BT549 cells assessed as cell growth at 10 uM after 48 hrs by sulforhodamine B assay; conditions: BT-549, 48 h, read-out: Activity
MDA-MB-435 = experiment: Growth inhibition of human MDA-MB-435 cells after 48 hrs by sulforhodamine B assay; conditions: MDA-MB-435, 48 h; outline: as §1
MDA-MB-231 = experiment: Growth inhibition of human MDA-MB-231 cells after 48 hrs by sulforhodamine B assay; conditions: MDA-MB-231, 48 h
Outline: (§4)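 NCI 60-cell-line panel grown in RPMI-type medium with 5% fetal calf serum and 2 mM L-glutamine. Cells preincubated 24 h, then exposed continuously for 48 h to compound in DMSO at 10^-4 to 10^-8 M (five 10-fold levels). Growth read by SRB protein stain. GI50 is the concentration giving a 50% reduction in net protein increase relative to control cells.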

SK-MEL-2 = experiment: Growth inhibition of human SK-MEL-2 cells assessed as cell growth at 10 uM after 48 hrs by sulforhodamine B assay; conditions: SK-MEL-2, 48 h, read-out: Activity
IGROV-1 = experiment: Growth inhibition of human IGROV1 cells assessed as cell growth at 10 uM after 48 hrs by sulforhodamine B assay; conditions: IGROV-1, 48 h, read-out: Activity
OVCAR-4 = experiment: Growth inhibition of human OVCAR4 cells assessed as cell growth at 10 uM after 48 hrs by sulforhodamine B assay; conditions: OVCAR-4, 48 h, read-out: Activity
SK-MEL-28 = experiment: Growth inhibition of human SK-MEL-28 cells after 48 hrs by sulforhodamine B assay; conditions: SK-MEL-28, 48 h; for CC50: read-out: LC50 (the source's name); outline: as §1
[4] = Growth inhibition of human EKVX cells after 48 hrs by sulforhodamine B assay; conditions: for CC50: read-out: LC50 (the source's name); outline: as §4
SW-620 = experiment: Growth inhibition of human SW620 cells after 48 hrs by sulforhodamine B assay; conditions: SW-620, 48 h; for CC50: read-out: LC50 (the source's name); outline: as §3
T47D = experiment: Growth inhibition of human T47D cells assessed as cell growth at 10 uM after 48 hrs by sulforhodamine B assay; conditions: read-out: Activity; outline: as §2
SF-268 = experiment: Growth inhibition of human SF268 cells after 48 hrs by sulforhodamine B assay; conditions: SF-268, 48 h; for CC50: read-out: LC50 (the source's name); outline: as §1
A549 = experiment: Growth inhibition of human A549/ATCC cells after 48 hrs by sulforhodamine B assay; conditions: A549, 48 h; for CC50: read-out: LC50 (the source's name); outline: as §4
[5] = Growth inhibition of human NCI-ADR-RES cells assessed as cell growth at 10 uM after 48 hrs by sulforhodamine B assay; conditions: read-out: Activity
RXF 393 = experiment: Growth inhibition of human RXF393 cells assessed as cell growth at 10 uM after 48 hrs by sulforhodamine B assay; conditions: RXF 393, 48 h, read-out: Activity
[6] = Growth inhibition of human Hs 578T cells assessed as cell growth at 10 uM after 48 hrs by sulforhodamine B assay; conditions: read-out: Activity
HCT-116 = experiment: Growth inhibition of human HCT116 cells assessed as cell growth at 10 uM after 48 hrs by sulforhodamine B assay; conditions: HCT-116, 48 h, read-out: Activity
Rattus norvegicus = experiment: Antiinflammatory activity in Wistar rat assessed as inhibition of carrageenan-induced paw edema at 0.05 mmol/kg, po administered 30 mins prior challenge measured after 3 hrs
Outline: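 Wistar rats of either sex, 150–175 g, fasted 16 h, 6 per group. Dosed orally at 0.05 mmol/kg, suspended in 1% CMC in water (10 ml/kg). 30 min later, 0.1 ml of 1% carrageenan in saline injected subplantar into the left hind paw. Paw volume read by plethysmometer at 0, 3 and 5 h. % inhibition = (1 − Vt/Vc) × 100 against the vehicle group.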

BT-549 [7] = experiment: Growth inhibition of human BT549 cells after 48 hrs by sulforhodamine B assay; conditions: BT-549, 48 h; for CC50: read-out: LC50 (the source's name); outline: as §4

Cc1cc(O)ccc1C1=NN(c2ccc(S(C)(=O)=O)cc2)C(=O)CC1
GI50 (OVCAR-5): 53.8 µM | TGI (OVCAR-5): > 100 µM | CC50 (OVCAR-5): > 100 µM | GI50 (NCI-H522): 2.53 µM | LC50 (concentration killing 50% of starting cells) (NCI-H522): > 100 µM | TGI (NCI-H522): 8.6 µM | GI50 (SR [1]): 3.39 µM | LC50 (SR [1]): > 100 µM | TGI (SR [1]): > 100 µM | growth at 10 µM (ACHN): 79.7% | growth at 10 µM (COLO 205): 65.8% | growth at 10 µM (UACC-62): 52.9% | GI50 (NCI-H460): 3.87 µM | TGI (NCI-H460): > 100 µM | CC50 (NCI-H460): > 100 µM | growth at 10 µM (SR [2]): 12.3% | growth at 10 µM (SF-539): 73.8% | GI50 (UACC-257): 5.65 µM | LC50 (concentration killing 50% of cells) (UACC-257): > 100 µM | TGI (UACC-257): > 100 µM | growth at 10 µM (BT-549 [3]): 58.2% | GI50 (MDA-MB-435): 1.28 µM | LC50 (concentration killing 50% of starting cells) (MDA-MB-435): > 100 µM | TGI (MDA-MB-435): 5.83 µM | GI50 (MDA-MB-231): 17.1 µM | LC50 (MDA-MB-231): > 100 µM | TGI (MDA-MB-231): > 100 µM | growth at 10 µM (SK-MEL-2): 68.7% | growth at 10 µM (IGROV-1): 43.5% | growth at 10 µM (OVCAR-4): 98% | GI50 (SK-MEL-28): 9.56 µM | TGI (SK-MEL-28): > 100 µM | CC50 (SK-MEL-28): > 100 µM | GI50 [4]: 57.9 µM | TGI [4]: > 100 µM | CC50 [4]: > 100 µM | GI50 (SW-620): 3.32 µM | TGI (SW-620): > 100 µM | CC50 (SW-620): > 100 µM | growth at 10 µM (T47D): 84.8% | GI50 (SF-268): 40 µM | TGI (SF-268): > 100 µM | CC50 (SF-268): > 100 µM | GI50 (A549): 6.2 µM | TGI (A549): > 100 µM | CC50 (A549): > 100 µM | growth at 10 µM [5]: 40.6% | growth at 10 µM (RXF 393): 81.2% | growth at 10 µM [6]: 87% | growth at 10 µM (HCT-116): 52.4% | inhibition in vivo at 50 µmol/kg (Rattus norvegicus): 33.3% | GI50 (BT-549 [7]): 4.97 µM | TGI (BT-549 [7]): > 100 µM | CC50 (BT-549 [7]): > 100 µM

Cc1ccc(C2=NN(c3ccc(S(C)(=O)=O)cc3)C(=O)CC2)cc1
GI50 (OVCAR-5): 3.69 µM | TGI (OVCAR-5): > 100 µM | CC50 (OVCAR-5): > 100 µM | GI50 (NCI-H522): 0.22 µM | LC50 (concentration killing 50% of starting cells) (NCI-H522): > 100 µM | TGI (NCI-H522): 1 µM | GI50 (SR [1]): 0.29 µM | LC50 (SR [1]): > 100 µM | TGI (SR [1]): > 100 µM | growth at 10 µM (ACHN): 54.5% | growth at 10 µM (COLO 205): 4.23% | growth at 10 µM (UACC-62): 42.9% | GI50 (NCI-H460): 0.38 µM | TGI (NCI-H460): > 100 µM | CC50 (NCI-H460): > 100 µM | growth at 10 µM (SR [2]): 4.47% | growth at 10 µM (SF-539): -7.93% | GI50 (UACC-257): 0.61 µM | LC50 (concentration killing 50% of cells) (UACC-257): > 100 µM | TGI (UACC-257): > 100 µM | growth at 10 µM (BT-549 [3]): 11.3% | GI50 (MDA-MB-435): 0.12 µM | LC50 (concentration killing 50% of starting cells) (MDA-MB-435): > 100 µM | TGI (MDA-MB-435): 0.39 µM | GI50 (MDA-MB-231): 0.83 µM | LC50 (MDA-MB-231): > 100 µM | TGI (MDA-MB-231): > 100 µM | growth at 10 µM (SK-MEL-2): 6.35% | growth at 10 µM (IGROV-1): 59.2% | growth at 10 µM (OVCAR-4): 60.8% | GI50 (SK-MEL-28): 0.66 µM | TGI (SK-MEL-28): > 100 µM | CC50 (SK-MEL-28): > 100 µM | GI50 [4]: 3.02 µM | TGI [4]: > 100 µM | CC50 [4]: > 100 µM | GI50 (SW-620): 0.34 µM | TGI (SW-620): > 100 µM | CC50 (SW-620): > 100 µM | growth at 10 µM (T47D): 32.7% | GI50 (SF-268): 2.94 µM | TGI (SF-268): > 100 µM | CC50 (SF-268): > 100 µM | GI50 (A549): 0.52 µM | TGI (A549): > 100 µM | CC50 (A549): > 100 µM | growth at 10 µM [5]: 6.72% | growth at 10 µM (RXF 393): 15.4% | growth at 10 µM [6]: -1.17% | growth at 10 µM (HCT-116): 17.7% | inhibition in vivo at 50 µmol/kg (Rattus norvegicus): 46.7% | GI50 (BT-549 [7]): 0.6 µM | TGI (BT-549 [7]): > 100 µM | CC50 (BT-549 [7]): > 100 µM

— ChEMBL document CHEMBL2417474, “Synthesis, antiproliferative and anti-inflammatory activities of some novel 6-aryl-2-(p-(methanesulfonyl)phenyl)-4,5-dihydropyridazi-3(2H)-ones” (Eur J Med Chem, 2013)
